{"data": "Published values of several laboratories", "target": "Calcium/calmodulin-dependent protein kinase type II subunit beta (CAMK2B, Homo sapiens, UniProt Q13554)"}
{"Structure (SMILES)": "CN([C@@H]1CCc2c(CC(=O)O)c3cc(S(C)(=O)=O)ccc3n2C1)S(=O)(=O)c1ccc(F)cc1", "observed": "cell-free assay", "technique": "competition with immobilised ligand", "concentration": "1 µM", "remaining binding": "100%"}
{"Structure (SMILES)": "O=C(c1ccc(Nc2ncc(Cl)c(-c3ccc(Cl)s3)n2)cc1)N1CCC(N2CCCC2)CC1", "observed": "binding", "technique": "competition with immobilised ligand", "concentration": "1 µM", "remaining binding": "87%"}
{"Structure (SMILES)": "N[C@@H]1CCN(c2nccc(-c3cnn4ncccc34)n2)C1", "observed": "binding", "concentration": "1 µM", "remaining binding": "100%"}
{"Structure (SMILES)": "FC(F)(F)Oc1cccc(-c2cnc3ccc(-c4ccncc4)nn23)c1", "observed": "cell-free assay", "technique": "competition with immobilised ligand", "concentration": "5 µM", "remaining binding": "47%"}
{"Structure (SMILES)": "c1cncc(-c2cccc(Nc3nccc(NC4CCCCC4)n3)c2)c1", "observed": "binding", "technique": "competition with immobilised ligand", "concentration": "10 µM", "remaining binding": "94%"}
{"Structure (SMILES)": "C[C@H](NC(=O)c1cnc2n1[C@](C)(Cc1ccc(C#N)cc1)C(=O)N2c1cc(Cl)c(F)c(Cl)c1)C(=O)NC1(c2ccccn2)CC1", "observed": "cell-free assay", "technique": "competition with immobilised ligand", "concentration": "1 µM", "remaining binding": "100%"}
{"Structure (SMILES)": "O=C(NCCCN1CCOCC1)c1ccc(Nc2ncc(Cl)c(-c3ccc(Cl)s3)n2)cc1", "observed": "binding", "technique": "competition with immobilised ligand", "concentration": "1 µM", "remaining binding": "79%"}
{"Structure (SMILES)": "F[C@@H]1CCN(c2nccc(-c3cnn4ncccc34)n2)C1", "observed": "binding", "concentration": "1 µM", "remaining binding": "100%"}
{"Structure (SMILES)": "CN(c1ccnc(CNc2nc(Nc3ccc4c(c3)CC(=O)N4)ncc2C(F)(F)F)n1)S(C)(=O)=O", "observed": "cell-free assay", "technique": "competition with immobilised ligand", "concentration": "1 µM", "remaining binding": "86%"}
{"Structure (SMILES)": "COc1cnc(Nc2cccc(S(N)(=O)=O)c2)nc1N1CCN(c2ccccc2)CC1", "observed": "binding", "technique": "competition with immobilised ligand", "concentration": "1 µM", "remaining binding": "83%"}
{"Structure (SMILES)": "C[C@@H](c1cccc(C#N)c1)n1cc(Cl)cc(C(N)=O)c1=N", "observed": "cell-free assay", "technique": "competition with immobilised ligand", "concentration": "1 µM", "remaining binding": "100%"}
{"Structure (SMILES)": "O=C(c1ccc(Nc2nccc(-c3cc4ccccc4s3)n2)cc1)N1CCC(N2CCCC2)CC1", "observed": "binding", "technique": "competition with immobilised ligand", "concentration": "1 µM", "remaining binding": "100%"}
{"Structure (SMILES)": "CN(CCCC(F)(F)F)c1nccc(-c2cnn3ncccc23)n1", "observed": "binding", "concentration": "1 µM", "remaining binding": "100%"}
{"Structure (SMILES)": "Cn1nc(C(=O)NCc2ccc(C(=O)O)cc2)cc1-c1ccc2[nH]ccc2c1", "observed": "cell-free assay", "technique": "competition with immobilised ligand", "concentration": "0.1 µM", "remaining binding": "91%"}
{"Structure (SMILES)": "C[C@@H](c1ccc(-n2cnc3c(N)ncnc32)cc1)N1CCc2nn(C)c(Cc3ccccc3)c2C1=O", "observed": "binding", "technique": "competition with immobilised ligand", "concentration": "0.1 µM", "remaining binding": "98%"}
{"Structure (SMILES)": "CC1CCCN1c1nccc(-c2cnn3ncccc23)n1 (stereo not drawn)", "observed": "binding", "concentration": "1 µM", "remaining binding": "98%"}
{"Structure (SMILES)": "O=C(NCC1CCOCC1)c1n[nH]cc1NC(=O)c1c(F)cccc1F", "observed": "binding", "technique": "competition with immobilised ligand", "concentration": "1 µM", "remaining binding": "75%"}
{"Structure (SMILES)": "CN(c1nccc(-c2cnn3ncccc23)n1)C1CC1", "observed": "binding", "concentration": "1 µM", "remaining binding": "84%"}
{"Structure (SMILES)": "Cc1cc(NC(=O)c2cccc(S(F)(F)(F)(F)F)c2)cc(-n2ccn3nc(-c4cccnc4)cc23)c1", "observed": "cell-free assay", "technique": "competition with immobilised ligand", "concentration": "1 µM", "remaining binding": "100%"}
{"Structure (SMILES)": "Nc1ncc2c(n1)-c1c([nH]c3ccc(C#CC4CC4)cc13)CCCC2", "observed": "binding", "technique": "competition with immobilised ligand", "concentration": "1 µM", "remaining binding": "100%"}
{"Structure (SMILES)": "C[C@H]1CCN(c2nccc(-c3cnn4ncccc34)n2)C1", "observed": "binding", "concentration": "1 µM", "remaining binding": "80%"}
